Measured values published in ChEMBL document CHEMBL2390921, “A novel benzazepinone sodium channel blocker with oral efficacy in a rat model of neuropathic pain” (Bioorg Med Chem Lett, 2013).

What was measured:
hERG (KCNH2) = hERG (KCNH2) (Homo sapiens, UniProt Q12809); test: Displacement of [35S]-MK0499 from human ERG expressed in HEK293 cell membranes at 10 uM after 2 hrs by liquid scintillation counting analysis relative to control; details: membranes of HEK293 cells that express human ERG, probe [35S]-MK0499
In short: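 hERG binding assay measuring displacement of 35S-labelled MK-0499, a known hERG blocker.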

[1] = target: Sodium channel protein type 9 subunit alpha (Homo sapiens, UniProt Q15858); test: Inhibition of human NaV1.7 channel expressed in HEK293 cells by FRET assay; type: cell-based
In short: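 HEK293 cells stably expressing human Nav1.7. Channel block was read in a functional membrane-potential assay based on FRET between two membrane-associated dyes; IC50 determined.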

Rattus norvegicus [2] = test: Neurotoxicity in rat assessed as reduction in latency time at => 30 mg/kg, po after 2 hrs by rotarod test relative to vehicle-treated control; type: toxicity, organism-based; set-up: dose 30 mg/kg, route oral; scale not given: the % may be the effect or the level left; details: in vivo
In short: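 Rats trained on rotarod 3 min at 10 rpm; single oral dose of test compound or vehicle (30 or 100 mg/kg); tested at 2 and 4 h post-dose with speed at 10 rpm for 60 s then accelerated to 60 rpm; time to fall after start of acceleration recorded. Significant impairment defined as >20% reduction in latency time.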

Rattus norvegicus [3] = test: Analgesic activity in po dosed rat spinal nerve ligation neuropathic pain model assessed as reversal of allodynia measured at 2 to 4 hrs; type: functional
In short: (§1)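 Rat spinal nerve ligation model. Seven days after surgery, rats received a single oral dose (3, 10 or 30 mg/kg) of test agent or vehicle. Tactile allodynia was scored at 2, 4, 8 and 24 h post-dose with calibrated von Frey filaments using an up-down paradigm. Threshold is the force giving a 50% withdrawal rate. %MPE = (post-compound − post-SNL)/(pre-SNL − post-SNL) × 100, where 100% is full reversal.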

Rattus norvegicus [4] = test: Analgesic activity in rat spinal nerve ligation neuropathic pain model assessed as reversal of allodynia at 30 mg/kg, po measured at 2 hrs relative to control; type: functional; in short: as §1
[5] = Plasma clearance in Sprague-Dawley rat at 3 mg/kg, po and 1 mg/kg, iv; type: ADME, organism-based
In short: (§2)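 Fasted male Sprague–Dawley rats (n = 3 per route) were dosed with 1.5 mg/mL solutions in PEG300/water or DMSO/PEG300/water, either 1.0 mg/kg iv via femoral-vein cannula or 3.0 mg/kg by oral gavage. Blood was sampled at 5 min (iv only), 15 and 30 min, and 1, 2, 4, 6 and 8 h. Plasma levels were measured by LC–MS/MS after acetonitrile protein precipitation.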

[6] = Half life in Sprague-Dawley rat at 3 mg/kg, po and 1 mg/kg, iv; type: ADME, organism-based; details: in vivo; in short: as §2
Rattus norvegicus [7] = test: Dose normalized AUC in Sprague-Dawley rat at 3 mg/kg, po; type: ADME, organism-based; set-up: dose 3 mg/kg, route oral; details: in vivo; in short: as §2
[8] = Oral bioavailability in Sprague-Dawley rat at 3 mg/kg; type: ADME, organism-based; details: in vivo; in short: as §2

Sequence of hERG (KCNH2) (Q12809 whole entry): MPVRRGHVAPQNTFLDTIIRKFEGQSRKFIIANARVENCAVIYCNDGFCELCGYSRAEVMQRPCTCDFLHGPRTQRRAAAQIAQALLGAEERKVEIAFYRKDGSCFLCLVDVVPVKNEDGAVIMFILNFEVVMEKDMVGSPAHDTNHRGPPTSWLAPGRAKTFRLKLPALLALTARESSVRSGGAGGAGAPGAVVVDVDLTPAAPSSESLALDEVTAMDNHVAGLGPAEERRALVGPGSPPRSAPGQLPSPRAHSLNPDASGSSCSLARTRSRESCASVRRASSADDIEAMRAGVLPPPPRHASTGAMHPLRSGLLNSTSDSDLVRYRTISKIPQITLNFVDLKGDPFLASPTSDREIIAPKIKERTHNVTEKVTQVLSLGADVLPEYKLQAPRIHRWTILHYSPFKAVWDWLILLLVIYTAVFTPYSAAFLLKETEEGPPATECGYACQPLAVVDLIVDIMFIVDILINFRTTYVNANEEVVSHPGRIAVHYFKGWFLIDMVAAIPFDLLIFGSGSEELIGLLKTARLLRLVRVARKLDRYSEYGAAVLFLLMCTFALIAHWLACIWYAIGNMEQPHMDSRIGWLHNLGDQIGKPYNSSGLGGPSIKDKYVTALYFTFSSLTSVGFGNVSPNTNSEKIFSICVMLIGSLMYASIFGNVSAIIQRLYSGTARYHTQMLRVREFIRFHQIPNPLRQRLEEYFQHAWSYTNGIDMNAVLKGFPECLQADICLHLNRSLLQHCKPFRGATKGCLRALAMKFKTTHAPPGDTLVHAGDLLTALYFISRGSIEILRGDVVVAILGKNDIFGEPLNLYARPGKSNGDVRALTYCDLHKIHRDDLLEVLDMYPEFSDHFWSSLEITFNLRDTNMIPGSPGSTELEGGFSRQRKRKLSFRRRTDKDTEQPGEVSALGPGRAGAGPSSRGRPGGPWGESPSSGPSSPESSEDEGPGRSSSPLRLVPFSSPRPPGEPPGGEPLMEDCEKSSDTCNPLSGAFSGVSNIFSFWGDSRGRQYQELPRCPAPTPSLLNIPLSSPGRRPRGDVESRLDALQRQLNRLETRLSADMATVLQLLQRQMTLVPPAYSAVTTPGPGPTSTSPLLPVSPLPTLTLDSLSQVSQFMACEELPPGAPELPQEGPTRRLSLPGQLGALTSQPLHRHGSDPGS
Sequence of Sodium channel protein type 9 subunit alpha (Q15858 whole entry): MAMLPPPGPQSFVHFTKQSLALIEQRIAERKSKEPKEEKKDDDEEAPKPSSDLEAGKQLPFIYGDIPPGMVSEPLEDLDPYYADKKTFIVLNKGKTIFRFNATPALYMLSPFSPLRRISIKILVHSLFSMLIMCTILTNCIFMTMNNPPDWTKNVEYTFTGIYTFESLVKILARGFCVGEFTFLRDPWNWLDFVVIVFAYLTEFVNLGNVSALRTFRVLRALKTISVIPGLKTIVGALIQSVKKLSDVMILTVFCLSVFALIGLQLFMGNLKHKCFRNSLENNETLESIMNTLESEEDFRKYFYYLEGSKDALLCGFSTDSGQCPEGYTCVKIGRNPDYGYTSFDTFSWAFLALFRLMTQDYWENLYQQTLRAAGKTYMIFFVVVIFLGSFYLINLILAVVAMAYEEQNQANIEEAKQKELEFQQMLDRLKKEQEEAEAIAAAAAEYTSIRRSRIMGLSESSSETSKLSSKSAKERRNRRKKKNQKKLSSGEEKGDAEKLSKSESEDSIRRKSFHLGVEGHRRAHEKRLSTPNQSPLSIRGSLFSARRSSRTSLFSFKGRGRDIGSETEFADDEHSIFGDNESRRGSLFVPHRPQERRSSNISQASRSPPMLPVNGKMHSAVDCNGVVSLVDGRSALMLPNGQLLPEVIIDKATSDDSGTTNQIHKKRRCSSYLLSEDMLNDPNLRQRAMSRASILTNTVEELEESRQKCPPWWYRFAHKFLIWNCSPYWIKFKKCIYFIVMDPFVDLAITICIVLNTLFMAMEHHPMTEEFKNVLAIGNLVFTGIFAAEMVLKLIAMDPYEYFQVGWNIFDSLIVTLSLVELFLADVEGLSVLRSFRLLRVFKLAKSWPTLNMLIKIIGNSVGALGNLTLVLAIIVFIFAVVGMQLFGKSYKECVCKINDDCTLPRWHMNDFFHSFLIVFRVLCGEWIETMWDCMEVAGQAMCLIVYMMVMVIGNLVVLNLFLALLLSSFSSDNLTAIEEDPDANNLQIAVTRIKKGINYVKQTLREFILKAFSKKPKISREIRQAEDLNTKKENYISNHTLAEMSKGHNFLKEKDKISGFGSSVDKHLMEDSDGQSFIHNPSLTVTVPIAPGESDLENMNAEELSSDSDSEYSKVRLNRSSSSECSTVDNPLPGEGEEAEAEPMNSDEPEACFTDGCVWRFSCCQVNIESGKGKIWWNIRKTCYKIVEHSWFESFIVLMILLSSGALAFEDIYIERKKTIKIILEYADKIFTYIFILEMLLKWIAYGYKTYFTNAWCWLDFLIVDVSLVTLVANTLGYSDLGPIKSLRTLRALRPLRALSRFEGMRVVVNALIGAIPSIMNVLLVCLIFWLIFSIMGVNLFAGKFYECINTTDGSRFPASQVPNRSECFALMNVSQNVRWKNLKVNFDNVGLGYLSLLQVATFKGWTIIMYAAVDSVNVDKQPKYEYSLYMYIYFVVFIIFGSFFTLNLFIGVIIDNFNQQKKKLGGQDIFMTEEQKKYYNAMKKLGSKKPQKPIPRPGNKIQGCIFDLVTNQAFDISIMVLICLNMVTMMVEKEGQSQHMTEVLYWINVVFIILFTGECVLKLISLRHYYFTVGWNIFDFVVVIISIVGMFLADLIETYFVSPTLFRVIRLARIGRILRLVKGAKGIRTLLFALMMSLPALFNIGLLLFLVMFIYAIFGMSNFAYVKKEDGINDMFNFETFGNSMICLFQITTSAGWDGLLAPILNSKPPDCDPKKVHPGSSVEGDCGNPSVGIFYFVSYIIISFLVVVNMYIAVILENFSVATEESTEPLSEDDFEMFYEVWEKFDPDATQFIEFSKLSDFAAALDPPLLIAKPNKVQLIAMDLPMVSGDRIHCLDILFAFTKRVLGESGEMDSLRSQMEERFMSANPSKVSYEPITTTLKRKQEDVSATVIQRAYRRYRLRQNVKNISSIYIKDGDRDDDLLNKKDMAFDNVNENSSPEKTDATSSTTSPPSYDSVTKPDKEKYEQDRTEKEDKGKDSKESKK

SMILES: CC1CC1N1C(=O)[C@H](NC(=O)[C@@H](Cc2ccccc2F)NC(=O)C2CC2C(F)(F)F)CCc2c(F)c(F)cc(F)c21 (stereo partly drawn)
- inhibition at 2 h, 10 µM (hERG (KCNH2)): 54%
- IC50 [1]: 101 nM

SMILES: CC(C)N1C(=O)[C@H](NC(=O)[C@@H](Cc2ccccc2F)NC(=O)c2ccccc2C(F)(F)F)CCc2c(F)c(F)cc(F)c21
- inhibition at 2 h, 10 µM (hERG (KCNH2)): 10%
- IC50 [1]: 229 nM

SMILES: NCC1(CC(=O)O)CCCCC1 [GABAPENTIN]
- Activity (Rattus norvegicus [2]): > 20%
- ED50 (Rattus norvegicus [3]): 50 mg/kg
- Activity (Rattus norvegicus [4]): 36%

SMILES: CC(C)N1C(=O)[C@H](NC(=O)[C@@H](Cc2ccccc2OC(F)(F)F)NC(=O)OC(C)(C)C)CCc2cc(F)cc(F)c21
- clearance [5]: 17 mL/min/kg
- half-life [6]: 2.7 h
- AUC/dose (Rattus norvegicus [7]): 0.54 µM·h/mg/kg
- inhibition at 2 h, 10 µM (hERG (KCNH2)): 21%
- bioavailability [8]: 30%
- IC50 [1]: 57 nM

SMILES: O=C(N[C@H](Cc1ccccc1F)C(=O)N[C@@H]1CCc2c(F)c(F)cc(F)c2N(C2CC2)C1=O)c1ccc(F)cc1C(F)(F)F
- inhibition at 2 h, 10 µM (hERG (KCNH2)): 31%
- IC50 [1]: 85 nM

SMILES: CC(C)N1C(=O)[C@H](NC(=O)[C@@H](Cc2ccccc2F)NC(=O)c2ccc(F)cc2C(F)(F)F)CCc2c(F)c(F)cc(F)c21
- clearance [5]: 19 mL/min/kg
- half-life [6]: 5.6 h
- AUC/dose (Rattus norvegicus [7]): 1 µM·h/mg/kg
- inhibition at 2 h, 10 µM (hERG (KCNH2)): 20%
- bioavailability [8]: 68%
- IC50 [1]: 103 nM

SMILES: CC(C)N1C(=O)[C@H](NC(=O)[C@@H](Cc2ccccc2OC(F)(F)F)NC(=O)OC(C)(C)C)CCc2cccc(F)c21
- clearance [5]: 21 mL/min/kg
- half-life [6]: 2.7 h
- AUC/dose (Rattus norvegicus [7]): 0.39 µM·h/mg/kg
- inhibition at 2 h, 10 µM (hERG (KCNH2)): 24%
- bioavailability [8]: 27%
- IC50 [1]: 70 nM

SMILES: CC(C)N1C(=O)[C@H](NC(=O)[C@@H](Cc2ccccc2F)NC(=O)c2ccc(F)cc2C(F)(F)F)CCc2cc(Cl)cc(F)c21
- clearance [5]: 21 mL/min/kg
- half-life [6]: 1.9 h
- AUC/dose (Rattus norvegicus [7]): 0.93 µM·h/mg/kg
- inhibition at 2 h, 10 µM (hERG (KCNH2)): 17%
- bioavailability [8]: 74%
- IC50 [1]: 260 nM

SMILES: CC(C)N1C(=O)[C@H](NC(=O)[C@@H](Cc2ccccc2OC(F)(F)F)NC(=O)OC(C)(C)C)CCc2cc(F)ccc21
- clearance [5]: 16 mL/min/kg
- half-life [6]: 2.3 h
- AUC/dose (Rattus norvegicus [7]): 0.66 µM·h/mg/kg
- inhibition at 2 h, 10 µM (hERG (KCNH2)): 24%
- bioavailability [8]: 35%
- IC50 [1]: 34 nM

SMILES: CC(C)N1C(=O)[C@H](NC(=O)[C@@H](Cc2ccccc2OC(F)(F)F)NC(=O)OC(C)(C)C)CCc2cc(Cl)ccc21
- AUC/dose (Rattus norvegicus [7]): 0.71 µM·h/mg/kg

SMILES: CC(C)N1C(=O)[C@H](NC(=O)[C@@H](Cc2ccccc2F)NC(=O)c2ccc(F)cc2C(F)(F)F)CCc2cc(F)ccc21
- clearance [5]: 36 mL/min/kg
- half-life [6]: 1.7 h
- AUC/dose (Rattus norvegicus [7]): 0.45 µM·h/mg/kg
- inhibition at 2 h, 10 µM (hERG (KCNH2)): 36%
- bioavailability [8]: 56%
- IC50 [1]: 254 nM

SMILES: CC(C)N1C(=O)[C@H](NC(=O)[C@@H](Cc2ccccc2OC(F)(F)F)NC(=O)OC(C)(C)C)CCc2cc(C(F)(F)F)ccc21
- clearance [5]: 39 mL/min/kg
- half-life [6]: 1.9 h
- AUC/dose (Rattus norvegicus [7]): 0.41 µM·h/mg/kg
- inhibition at 2 h, 10 µM (hERG (KCNH2)): 7%
- bioavailability [8]: 59%
- IC50 [1]: 181 nM

SMILES: CC1CC1N1C(=O)[C@H](NC(=O)[C@@H](Cc2ccccc2F)NC(=O)c2ccc(F)cc2C(F)(F)F)CCc2c(F)c(F)cc(F)c21 (stereo partly drawn)
- inhibition at 2 h, 10 µM (hERG (KCNH2)): 44%
- IC50 [1]: 131 nM

SMILES: CC(C)N1C(=O)[C@H](NC(=O)[C@@H](Cc2ccccc2F)NC(=O)c2ccc(F)cc2C(F)(F)F)CCc2cc(Cl)ccc21
- AUC/dose (Rattus norvegicus [7]): 0.58 µM·h/mg/kg

SMILES: CC1CC1C(=O)N[C@H](Cc1ccccc1F)C(=O)N[C@@H]1CCc2c(F)c(F)cc(F)c2N(C(C)C)C1=O (stereo partly drawn)
- clearance [5]: 35 mL/min/kg
- half-life [6]: 0.8 h
- AUC/dose (Rattus norvegicus [7]): 0.44 µM·h/mg/kg
- inhibition at 2 h, 10 µM (hERG (KCNH2)): 0%
- bioavailability [8]: 47%
- IC50 [1]: 103 nM

SMILES: CC(C)N1C(=O)[C@H](NC(=O)[C@@H](Cc2ccccc2OC(F)(F)F)NC(=O)OC(C)(C)C)CCc2ccc(F)cc21
- clearance [5]: 29 mL/min/kg
- half-life [6]: 2.5 h
- AUC/dose (Rattus norvegicus [7]): 0.2 µM·h/mg/kg
- inhibition at 2 h, 10 µM (hERG (KCNH2)): 26%
- bioavailability [8]: 20%
- IC50 [1]: 18 nM

SMILES: CC(C)N1C(=O)[C@H](NC(=O)[C@@H](Cc2ccccc2OC(F)(F)F)NC(=O)OC(C)(C)C)CCc2ccc(C(F)(F)F)cc21
- clearance [5]: 26 mL/min/kg
- half-life [6]: 1.3 h
- AUC/dose (Rattus norvegicus [7]): 0.22 µM·h/mg/kg
- inhibition at 2 h, 10 µM (hERG (KCNH2)): 19%
- bioavailability [8]: 21%
- IC50 [1]: 494 nM

SMILES: CC(C)N1C(=O)[C@H](NC(=O)[C@@H](Cc2ccccc2F)NC(=O)c2ccc(F)cc2C(F)(F)F)CCc2cc(C(F)(F)F)ccc21
- clearance [5]: 33 mL/min/kg
- half-life [6]: 2.5 h
- AUC/dose (Rattus norvegicus [7]): 0.6 µM·h/mg/kg
- inhibition at 2 h, 10 µM (hERG (KCNH2)): 10%
- bioavailability [8]: 75%
- IC50 [1]: 359 nM

SMILES: CC(C)N1C(=O)[C@H](NC(=O)[C@@H](Cc2ccccc2F)NC(=O)c2ccccn2)CCc2c(F)c(F)cc(F)c21
- inhibition at 2 h, 10 µM (hERG (KCNH2)): 22%
- IC50 [1]: 443 nM

SMILES: Cc1cccc(C)c1OCC(C)N (stereo not drawn) [MEXILETINE]
- ED50 (Rattus norvegicus [3]): 45 mg/kg
- Activity (Rattus norvegicus [4]): 42%

SMILES: CC(C)N1C(=O)[C@H](NC(=O)[C@@H](Cc2ccccc2OC(F)(F)F)NC(=O)OC(C)(C)C)CCc2c(F)c(F)cc(F)c21
- inhibition at 2 h, 10 µM (hERG (KCNH2)): 24%
- IC50 [1]: 67 nM

SMILES: CC(C)N1C(=O)[C@H](NC(=O)[C@@H](Cc2ccccc2OC(F)(F)F)NC(=O)OC(C)(C)C)CCc2ccccc21
- AUC/dose (Rattus norvegicus [7]): 0.31 µM·h/mg/kg

SMILES: CC(C)N1C(=O)[C@H](NC(=O)[C@@H](Cc2ccccc2F)NC(=O)C2CC2C(F)(F)F)CCc2c(F)c(F)cc(F)c21 (stereo partly drawn)
- clearance [5]: 23 mL/min/kg
- half-life [6]: 2.2 h
- AUC/dose (Rattus norvegicus [7]): 0.79 µM·h/mg/kg
- inhibition at 2 h, 10 µM (hERG (KCNH2)): 2%
- bioavailability [8]: 62%
- IC50 [1]: 137 nM

SMILES: CC(C)N1C(=O)[C@H](NC(=O)[C@@H](Cc2ccccc2F)NC(=O)c2ccc(F)cc2C(F)(F)F)CCc2cc(F)cc(F)c21
- clearance [5]: 21 mL/min/kg
- half-life [6]: 1.9 h
- AUC/dose (Rattus norvegicus [7]): 0.42 µM·h/mg/kg
- inhibition at 2 h, 10 µM (hERG (KCNH2)): 34%
- bioavailability [8]: 31%
- IC50 [1]: 264 nM
